From ChEMBL document CHEMBL3352304, “Synthesis and evaluation of 3-salicyloylpyridine derivatives as cytotoxic mitochondrial apoptosis inducers” (Bioorg Med Chem Lett, 2014)
Calls of active or inactive are those of the source. No cut-off for these calls is given here.

Legend:
MCF7 = experiment: Cytotoxicity against human MCF7 cells after 48 hrs by SRB assay; format: functional, cell-based; conditions: MCF7, 48 h
[1] = Cytotoxicity against human IMR32 cells after 48 hrs by SRB assay; format: functional, cell-based; conditions: IMR-32, 48 h
[2] = Cytotoxicity against human Hep cells after 48 hrs by SRB assay; format: functional, cell-based
HeLa = experiment: Cytotoxicity against human HeLa cells after 48 hrs by SRB assay; format: functional, cell-based
[3] = Cytotoxicity against human PC3 cells after 48 hrs by SRB assay; format: functional, cell-based; conditions: PC-3, 48 h
PC-3 [4] = experiment: Induction of apoptosis in human PC3 cells at 2 uM incubated for 12 hrs by DAPI staining based confocal laser microscopy; format: functional, cell-based
Method in brief: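 PC-3 human prostate cancer cells (1 × 10⁶ in 1 ml medium) grown to confluence for 24 h at 37 °C, 5% CO₂, then exposed 12 h. Medium replaced with serum-free medium and cells stained with DAPI for 1 h at 37 °C. Nuclear and cell morphology imaged by laser scanning confocal fluorescence microscopy against untreated control cells.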

PC-3 [5] = experiment: Induction of apoptotic morphological changes in human PC3 cells assessed as cell surface smoothening at cytotoxic IC50 level incubated for 12 hrs by scanning electron microscopy; format: functional, cell-based
Method in brief: (§1)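 PC-3 cells incubated with test compound at its IC₅₀ for 12 h, with 2 µM camptothecin as positive control and untreated cells as control; cell surface morphology examined by scanning electron microscopy.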

PC-3 [6] = experiment: Induction of intracellular ROS generation in human PC3 cells incubated for 12 hrs by DCFH-DA dye based spectrofluorimetry; format: functional, cell-based
Method in brief: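 PC-3 cells plated at 1 × 10⁶ cells/dish in 24-well plates, adhered 6 h, then grown with or without test compound at 5, 10 and 15 µM for 12 h; DCFH-DA added 30 min before end. Trypsinized plus floating cells collected, 1 × 10⁶ cells pelleted, resuspended in ice-cold PBS (1.0 ml) and intracellular peroxides measured by spectrofluorimetry.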

PC-3 [7] = experiment: Induction of apoptotic morphological changes in human PC3 cells assessed as cell size condensation at cytotoxic IC50 level incubated for 12 hrs by scanning electron microscopy; format: functional, cell-based; method in brief: as §1
PC-3 [8] = experiment: Induction of apoptotic morphological changes in human PC3 cells assessed as spherical cell shape changes at cytotoxic IC50 level incubated for 12 hrs by DAPI staining based confocal laser microscopy; format: functional
Method in brief: (§2)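 PC-3 cells (1 × 10⁶) in 1 ml medium in 24-well plates grown to confluence 24 h at 37 °C, 5% CO₂, then exposed to test compound at its IC₅₀ for 12 h; camptothecin 2 µM as positive control. Medium replaced with serum-free medium, cells stained with DAPI (10 mM) 1 h at 37 °C and imaged by laser scanning confocal fluorescence microscopy against untreated control.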

PC-3 [9] = experiment: Induction of apoptotic morphological changes in human PC3 cells assessed as plasma membrane blebbing at cytotoxic IC50 level incubated for 12 hrs by DAPI staining based confocal laser microscopy; format: functional, cell-based; method in brief: as §2
PC-3 [10] = experiment: Induction of apoptotic morphological changes in human PC3 cells assessed as plasma membrane blebbing at cytotoxic IC50 level incubated for 12 hrs by scanning electron microscopy; format: functional, cell-based; method in brief: as §1
PC-3 [11] = experiment: Reduction in mitochondrial membrane potential in human PC3 cells incubated for 12 hrs by rhodamine-123 dye based spectrofluorimetry; format: functional, cell-based
Method in brief: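 PC-3 cells (1 × 10⁶) in 24-well plates incubated with or without test compound at 1, 5 and 10 µM for 12 h at 37 °C, 5% CO₂, washed with PBS, then loaded with rhodamine-123 1 h in serum-free medium. Fluorescence read in a plate reader at excitation 480 nm / emission 530 nm; shown with SD.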

PC-3 [12] = experiment: Induction of apoptotic morphological changes in human PC3 cells assessed as increase in apoptotic bodies at cytotoxic IC50 level incubated for 12 hrs by DAPI staining based confocal laser microscopy; format: functional, cell-based; method in brief: as §2

Which IC50 (MCF7) does the source give for CC(=O)O[C@H]1C(=O)[C@@]2(C)[C@H]([C@H](OC(=O)c3ccccc3)[C@]3(O)C[C@H](OC(=O)[C@H](O)[C@@H](NC(=O)c4ccccc4)c4ccccc4)C(C)=C1C3(C)C)[C@]1(OC(C)=O)CO[C@@H]1C[C@@H]2O [PACLITAXEL] here?
The IC50 was 0.2 µM.

For O=c1[nH]cc(F)c(=O)[nH]1 [FLUOROURACIL], which IC50 [1] is on record?
The IC50 was 1.3 µM.

And the IC50 [2]?
Its IC50 is 0.5 µM.

Which IC50 (HeLa) does the source give for C=CCOc1c(Cl)cc(Cl)cc1C(=O)c1cccnc1 here?
Its IC50 is 34 µM.

What about the IC50 [1] of the same compound?
Its IC50 is 52 µM.

And the IC50 [3]?
Its IC50 is 96 µM.

And the IC50 [2]?
The IC50 was greater than 100 µM.

And the IC50 (MCF7)?
Its IC50 is 85 µM.

With O=C(c1cccnc1)c1ccccc1O as the compound, how does the IC50 (HeLa) read?
Its IC50 is 33 µM.

And the IC50 [1]?
The IC50 was 33.7 µM.

And the IC50 [3]?
The IC50 was 33.4 µM.

What about the IC50 [2] of the same compound?
The IC50 was 31 µM.

And the IC50 (MCF7)?
The IC50 was 24.6 µM.

For C=CCOc1ccccc1C(=O)c1cccnc1, which IC50 (HeLa) is on record?
The IC50 was greater than 100 µM.

And the IC50 [1]?
Its IC50 is 44 µM.

And the IC50 [3]?
The IC50 was 55 µM.

What about the IC50 [2] of the same compound?
Its IC50 is greater than 100 µM.

And the IC50 (MCF7)?
Its IC50 is greater than 100 µM.

For O=C(c1cccnc1)c1cc(F)ccc1O, which IC50 (HeLa) is on record?
The IC50 was 27 µM.

What about the IC50 [1] of the same compound?
Its IC50 is 6.21 µM.

And the IC50 [3]?
Its IC50 is 11.8 µM.

And the IC50 [2]?
The IC50 was 12 µM.

And the IC50 (MCF7)?
The IC50 was 27.8 µM.

With CC[C@@]1(O)C(=O)OCc2c1cc1n(c2=O)Cc2cc3ccccc3nc2-1 as the compound, how does the Activity (PC-3 [4]) read?
Its Activity is “Active”.

For C=CCOc1c(Cl)cccc1C(=O)c1cccnc1, which IC50 (HeLa) is on record?
The IC50 was 100 µM.

And the IC50 [1]?
Its IC50 is 94 µM.

What about the IC50 [3] of the same compound?
Its IC50 is greater than 100 µM.

And the IC50 [2]?
Its IC50 is 92 µM.

What about the IC50 (MCF7) of the same compound?
Its IC50 is greater than 100 µM.

With C=CCOc1ccc(Br)cc1C(=O)c1cccnc1 as the compound, how does the IC50 (HeLa) read?
The IC50 was 96 µM.

And the IC50 [1]?
Its IC50 is 88 µM.

What about the IC50 [3] of the same compound?
Its IC50 is 59 µM.

What about the IC50 [2] of the same compound?
The IC50 was 78 µM.

And the IC50 (MCF7)?
Its IC50 is 92 µM.

What does the source list for Cc1ccc(O)c(C(=O)c2cccnc2)c1?
Activity (PC-3 [5]): Active; Activity (PC-3 [6]): Dose-dependent effect; Activity (PC-3 [7]): Active; IC50 (HeLa): 26 µM; IC50 [1]: 5.54 µM; Activity (PC-3 [8]): Active; IC50 [3]: 10 µM; Activity (PC-3 [9]): Active; Activity (PC-3 [10]): Active; IC50 [2]: 11 µM; Activity (PC-3 [11]): Dose-dependent effect; Activity (PC-3 [12]): Active; IC50 (MCF7): 8.04 µM

With C=CCOc1cc(Br)ccc1C(=O)c1cccnc1 as the compound, how does the IC50 (HeLa) read?
The IC50 was greater than 100 µM.

What about the IC50 [1] of the same compound?
The IC50 was 98 µM.

What about the IC50 [3] of the same compound?
The IC50 was greater than 100 µM.

What about the IC50 [2] of the same compound?
Its IC50 is greater than 100 µM.

What about the IC50 (MCF7) of the same compound?
Its IC50 is greater than 100 µM.

With O=C(c1cccnc1)c1ccc(Br)cc1O as the compound, how does the IC50 (HeLa) read?
Its IC50 is 37 µM.

What about the IC50 [1] of the same compound?
Its IC50 is 89 µM.

And the IC50 [3]?
The IC50 was 88.6 µM.

What about the IC50 [2] of the same compound?
Its IC50 is 85 µM.

What about the IC50 (MCF7) of the same compound?
Its IC50 is greater than 100 µM.

For O=C(c1cccnc1)c1cc(Br)ccc1O, which IC50 (HeLa) is on record?
Its IC50 is 29 µM.

What about the IC50 [1] of the same compound?
Its IC50 is 23.4 µM.

And the IC50 [3]?
The IC50 was 60.2 µM.

And the IC50 [2]?
Its IC50 is 29 µM.

And the IC50 (MCF7)?
Its IC50 is 53.5 µM.

With O=C(c1cccnc1)c1cc(Cl)ccc1O as the compound, how does the IC50 (HeLa) read?
Its IC50 is 24 µM.

What about the IC50 [1] of the same compound?
Its IC50 is 19.5 µM.

And the IC50 [3]?
Its IC50 is 24.8 µM.

What about the IC50 [2] of the same compound?
Its IC50 is 27 µM.

What about the IC50 (MCF7) of the same compound?
The IC50 was 29 µM.

Which IC50 (HeLa) does the source give for C=CCOc1ccc(F)cc1C(=O)c1cccnc1 here?
The IC50 was 93 µM.

And the IC50 [1]?
The IC50 was 91 µM.

And the IC50 [3]?
Its IC50 is greater than 100 µM.

And the IC50 [2]?
Its IC50 is greater than 100 µM.

What about the IC50 (MCF7) of the same compound?
Its IC50 is greater than 100 µM.

With C=CCOc1ccc(Cl)cc1C(=O)c1cccnc1 as the compound, how does the IC50 (HeLa) read?
The IC50 was 75 µM.

And the IC50 [1]?
The IC50 was 91 µM.

What about the IC50 [3] of the same compound?
Its IC50 is greater than 100 µM.

What about the IC50 [2] of the same compound?
The IC50 was greater than 100 µM.

And the IC50 (MCF7)?
Its IC50 is 54 µM.

With CO[C@@]12[C@H](COC(N)=O)C3=C(C(=O)C(C)=C(N)C3=O)N1C[C@@H]1N[C@@H]12 [MITOMYCIN] as the compound, how does the IC50 [3] read?
Its IC50 is 1.5 µM.

What does the source list for O=C(c1cccnc1)c1cccc(Cl)c1O?
IC50 (HeLa): 21 µM; IC50 [1]: 26 µM; IC50 [3]: 31.5 µM; IC50 [2]: 28 µM; IC50 (MCF7): 26.7 µM

What does the source list for C=CCOc1ccc(C)cc1C(=O)c1cccnc1?
IC50 (HeLa): 94 µM; IC50 [1]: 87 µM; IC50 [3]: 98 µM; IC50 [2]: 72 µM; IC50 (MCF7): 84 µM

What does the source list for O=C(c1cccnc1)c1cc(Cl)cc(Cl)c1O?
IC50 (HeLa): > 100 µM; IC50 [1]: 28.8 µM; IC50 [3]: 28.7 µM; IC50 [2]: 27 µM; IC50 (MCF7): 29.6 µM
